Compound activity (PubChem)
In the library only some 0.77% were active in any assay of this set; here they are far more common.
hIAP inh = blocks human intestinal alkaline phosphatase | P09923 | purified IAP, CDP-Star luminescence, 30 min | inhibition, % at 10 µM | 330,000 tested, 0.12% active | AID 2544;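 active = inhibition reaching a set limit with compound at 10 µM in the primary screen, cut at about 35% in these data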
Target sequence (P09923 whole entry, looked up): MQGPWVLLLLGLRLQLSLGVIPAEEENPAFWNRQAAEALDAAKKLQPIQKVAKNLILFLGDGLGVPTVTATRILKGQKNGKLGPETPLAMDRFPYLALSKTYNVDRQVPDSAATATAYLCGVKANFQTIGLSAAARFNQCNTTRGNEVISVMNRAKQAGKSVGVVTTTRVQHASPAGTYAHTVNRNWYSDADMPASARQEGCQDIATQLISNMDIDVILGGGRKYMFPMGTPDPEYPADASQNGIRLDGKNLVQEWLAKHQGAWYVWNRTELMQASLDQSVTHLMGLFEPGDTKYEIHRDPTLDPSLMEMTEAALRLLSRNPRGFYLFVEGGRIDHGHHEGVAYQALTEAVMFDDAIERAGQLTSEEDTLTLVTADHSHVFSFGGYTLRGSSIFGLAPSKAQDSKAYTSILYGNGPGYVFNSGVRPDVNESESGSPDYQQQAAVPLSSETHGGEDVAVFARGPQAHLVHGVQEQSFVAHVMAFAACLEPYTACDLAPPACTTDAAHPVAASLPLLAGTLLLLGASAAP
bIAP inh = intestinal alkaline phosphatase (bovine) inhibition. purified bovine IAP, CDP-star luminescence, 30 min. AID 1019. inhibition, % at 20 µM. 190,000 tested, under 10 active;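 active = over 50% inhibition of intestinal alkaline phosphatase at 20 µM in the single-dose screen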
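System: Purified bovine intestinal alkaline phosphatase (IAP) enzyme | Input: IAP diluted 1/65,000,000 in the well | Also added: CDP-star chemiluminescent phosphatase substrate, 30 µM final | Dosing: 20 µM single dose | Times: Enzyme reaction for 30 min at room temperature | Detection: Luminescence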
hIAP activ = increases human intestinal alkaline phosphatase activity | 330,000 tested, 0.16% active | AID 2524 | activation factor at 10 µM | P09923 | purified human IAP, CDP-Star luminescence, 30 min; hits give high values; 1 = vehicle-only enzyme, 0 = enzyme-free background;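 active = activation factor of the enzyme at least 2-fold when tested at 20 µM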
mIAP act = mouse IAP activation. activation factor at 10 µM. muIAP, CDP-Star luminescence, 30 min; hits give high values; 1 = vehicle-only enzyme signal, 0 = enzyme-free wells. 330,000 tested, 0.24% active. AID 2805;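 active = activation factor of at least 2 at 20 µM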
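System: mouse IAP enzyme. Reagent: CDP-Star chemiluminescent phosphatase substrate. Benchmarks: DMSO wells, no-enzyme wells. Times: 30 min enzyme-substrate-compound incubation at room temperature. Detection: luminescence from enzymatic CDP-Star hydrolysis. Doses: test compounds delivered from DMSO solution.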
bIAP activator = increases bovine intestinal alkaline phosphatase activity; purified bovine IAP, CDP-star luminescence, 30 min; hits give high values; fold of DMSO-control signal, blank-subtracted; activation factor at 20 µM; 200,000 tested, 0.17% active;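 active = activation factor of 2 or more at 20 µM, a signal rise over negative controls twice the positive control's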
mIAP block = blocks mouse intestinal alkaline phosphatase | purified mouse IAP, CDP-Star luminescence, 30 min | inhibition, % at 10 µM | 330,000 tested, 0.2% active;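 active = inhibition of at least 40% at 10 µM in the primary screen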
Each line names hits and unclear results; the compound was inactive in the other large screens.

CCOC(=O)c1sc(NC(=O)Nc2ccccc2Cl)cc1C	mIAP act 3.2
O=C(NCCc1cccc(Cl)c1)c1cc2ccccc2oc1=O	mIAP block 40.9 (no result: bIAP inh, bIAP activator)
Cc1ccc(NC(=S)NCc2ccc3[nH]c4c(c3c2)CCCC4)cc1	mIAP act 2.4
COc1cc(C)c2c(c1C=O)Oc1c(c(C)c(O)c3c1C(O)OC3=O)OC2=O (configuration not stated)	mIAP block 53.7
Cc1ccc2c(c1)C1NC(=S)NC(C)(O2)C1C(=O)Nc1ccc(Cl)cc1 (configuration not stated)	mIAP act 2
CNC(=S)NC1CC2CCC(C1)N2Cc1ccccc1 (configuration not stated)	none
CCN1C(=O)/C(=c2\o/c(=C3\C=Cc4ccccc4N3CC)c(=O)n2CC)SC1=S	none (no result: hIAP inh, hIAP activ, mIAP act, mIAP block)
Cc1cccc(NCc2nc3ccccc3n2Cc2ccccc2)c1	bIAP activator 9.5
Cc1ccccc1-c1ccc(C(=O)Nc2cccc(F)c2)o1	bIAP activator 3.5
COc1ccccc1NS(=O)(=O)c1cc(NC(C)=O)ccc1N1CCCCC1	none
N#C/C(=C/c1ccc(N2CCCCC2)o1)C(=O)Nc1ccc(Cl)cc1	hIAP inh 38
COCCNc1ccc(N2C(=O)CCCC2=O)cc1[N+](=O)[O-]	none
O=C1C2C3C=CC(C3)C2C(=O)N1c1cccc(-c2nc3ccccc3o2)c1 (configuration not stated)	bIAP activator 3.9
CC(C)c1ccc(S(=O)(=O)Nc2ccc(O)c(Sc3ncn[nH]3)c2)cc1	none (no result: bIAP inh, bIAP activator)
COc1ccc(C2Nc3ccccc3C(=O)N2O)cc1CN1CCOCC1 (configuration not stated)	bIAP activator 2
CCCN1C2CCCC1CC(NC(=S)Nc1cccc(C)c1C)C2 (configuration not stated)	none (no result: bIAP inh, bIAP activator)
OCCN1CCN(CC(O)COc2ccc3ccccc3c2)CC1 (configuration not stated)	bIAP activator 2.9
O=C(Nc1ccc(F)cc1)Nc1cnccn1	none (no result: bIAP inh, bIAP activator)
CCC(C)CCN1CCN=C1Nc1ccccc1 (configuration not stated)	none (no result: bIAP inh, bIAP activator)
Cc1ccccc1-c1nnc(NC(=O)c2cc3ccccc3oc2=O)s1	none (no result: hIAP inh, hIAP activ, mIAP act, mIAP block)
C[n+]1ccn(CC(=O)c2ccc(Cl)cc2)c1	bIAP activator 2.5
O=S(=O)(c1ccc(SCCOc2ccc(F)cc2)nc1)N1CCCC1	none (no result: bIAP inh, bIAP activator)
C[C@@H]1CN([C@H](C)CO)C(=O)Cc2cc(NC(=O)Nc3ccccc3)ccc2O[C@@H]1CN(C)Cc1ccc2c(c1)OCO2	mIAP act 2.13 (no result: bIAP inh, bIAP activator)
OCC1(Cc2ccccc2)CCCN(Cc2c[nH]c3ccccc23)C1 (configuration not stated)	none
CSc1cccc(NC(=O)NCc2cccc(CNC(=O)Nc3cccc(SC)c3)c2)c1	mIAP act 2.09 (no result: bIAP inh, bIAP activator)
COc1ccc(CNC(=S)Nc2ccc(F)c(Cl)c2)cc1	mIAP act 2.6
Cc1ccnc(NC(=O)c2ccc(Cl)s2)c1	none (no result: bIAP inh, bIAP activator)
N#CCCn1cc(C(=O)Nc2cccc(C(=O)O)c2)c(-c2ccc(Cl)cc2)n1	none (no result: bIAP inh, bIAP activator)
O=C(Nc1ccc(CN2CCCCC2)cc1)Nc1ccccc1Cl	none
Cc1cc(Cl)ccc1NC(=S)NCc1ccccc1Cl	mIAP act 2.6
O=C1CCC/C(=N/NC(=O)c2sc3ccccc3c2Cl)C1	hIAP activ 2.77 (no result: bIAP inh, bIAP activator)
CCOC(=O)c1ccc(NC(=O)NC2CCN(CC(=O)NCc3ccc4c(c3)OCO4)CC2)cc1	mIAP act 2.27
COc1ccc(S(=O)(=O)Nc2cc(Sc3ncn[nH]3)c(O)cc2C)cc1	none (no result: bIAP inh, bIAP activator)
Cc1ccc(S(=O)(=O)N2C[C@@H]3[C@H]4CC[C@H](C4)[C@@H]3[C@@H](C)[C@H]2c2ccco2)cc1	none (no result: hIAP inh, bIAP inh, hIAP activ, bIAP activator)
CN(C)S(=O)(=O)c1cccc(NC(=O)c2cccc(S(=O)(=O)N3CCc4ccccc43)c2)c1	none (no result: bIAP inh, bIAP activator)
S=C(NCc1ccc(Cl)cc1Cl)Nc1ccccc1	mIAP act 2.4
Cc1cccc(NC(=S)NC2CC3CCCC(C2)N3Cc2cccs2)c1C (configuration not stated)	mIAP act 2.31
O=c1[nH]c2cc(Cl)c([N+](=O)[O-])nc2[nH]1	mIAP block 54
O=C(Nc1ccc(F)cc1F)Nc1csc2ccccc12	mIAP act 2.28 (no result: bIAP inh, bIAP activator)
C=CCN1C2CCCC1CC(NC(=O)Nc1cc(C)cc(C)c1)C2 (configuration not stated)	bIAP activator 2
Cc1cc(C)n(-c2nc(NCCC(C)C)c3c4c(sc3n2)COC(C)(C)C4)n1	bIAP activator 2.4 (no result: hIAP inh, hIAP activ, mIAP act, mIAP block)
COc1ccccc1Nc1nc(-c2cccs2)cs1	mIAP block 43
COc1ccccc1NC(=O)CC(NCc1ccccc1)C(=O)O (configuration not stated)	bIAP activator 2.3
COc1ccc(-c2[nH]ncc2C2N=C(N)Nc3nc4ccccc4n32)cc1 (configuration not stated)	bIAP activator 2.2
O=C(NN1C(=O)/C(=C/c2cc([N+](=O)[O-])ccc2O)SC1=S)c1ccccc1O	mIAP block 51.3 (no result: bIAP inh, bIAP activator)
Cn1c(-c2ccc3c(c2)OCO3)cnc1NCc1ccc(Cl)cc1	bIAP activator 6.4
O=S(=O)(Nc1cc(Sc2ncn[nH]2)c(O)c2ccccc12)c1ccccc1	none
S=C(Nc1ccc(Cl)cc1)NC1CC2CCC(C1)N2Cc1ccccc1 (configuration not stated)	mIAP act 2.26
C[C@@H]1CN([C@@H](C)CO)C(=O)Cc2cc(NC(=O)Nc3cccc4ccccc34)ccc2O[C@@H]1CN(C)S(C)(=O)=O	mIAP act 2.27 (no result: bIAP inh, bIAP activator)
Cc1ccc(CNC(=O)CC2(CC3=NS(=O)(=O)c4ccccc4N3)CCCC2)cc1	none (no result: bIAP inh, bIAP activator)
Cc1ccc(NC(=S)NCCC(c2ccccc2)c2ccccc2)c(C)c1	mIAP act 4.07
CC(=O)Nc1ccc(C(=O)COC(=O)C2CC3CCCC(C2)C3=O)cc1 (configuration not stated)	none (no result: bIAP inh, bIAP activator)
COc1cc(/C=N/NC(=O)C(=O)NCc2ccco2)cc(Br)c1O	none (no result: bIAP inh, bIAP activator)
COC(=O)c1ccc(NC(=O)Nc2ccc(F)cc2)cc1	none
CCCc1cc(C(=O)NNC(=S)NC2CCCCC2)cs1	none (no result: bIAP inh, bIAP activator)
COc1ccc(CCn2c(C(C)C)nc3oc4ccccc4c(=O)c3c2=O)cc1	none (no result: bIAP inh, bIAP activator)
Cc1ccc(Cl)cc1NC(=O)CCS(=O)(=O)c1cccc2nonc12	none (no result: bIAP inh, bIAP activator)
CN(c1ccccc1)S(=O)(=O)c1cccc(NC(=O)C2CCCO2)c1 (configuration not stated)	none (no result: bIAP inh, bIAP activator)
COc1ccc(N(CC(=O)NCc2ccco2)C(=O)CNS(=O)(=O)c2ccc(Cl)cc2)cc1	none (no result: bIAP inh, bIAP activator)
Cc1cccc(N=[N+]([O-])c2cccc(C)n2)n1	none (no result: hIAP inh, bIAP inh, hIAP activ, bIAP activator)
S=C(Nc1cccc(Cl)c1)NC1CC2CCCC(C1)N2C1CCCC1 (configuration not stated)	mIAP act 2.2
Cc1ccc(NC(=O)NCCSc2ccc(C)cc2)cc1	mIAP act 2.5
Cc1csc(N)n1	none
COc1ccc(-c2nnn(CC(=O)N(CC(=O)NC3CCCC3)c3ccccc3F)n2)cc1OC	none (no result: bIAP inh, bIAP activator)
Cc1cc(=O)oc2cc(O)c(N=Nc3ccccc3)cc12	none (no result: bIAP inh, bIAP activator)
